Laboratory results from PMC7293934 (Neuropharmacology, 2020).
Several values for one entry are separate records, joined by “and”; a condition that tells them apart may be missing. Equal values may be shown once. Entries after “also recorded” stand apart in the source; their conditions may differ. Read-outs that look alike come from different tables or passages of the source.

What was measured:
recombinant GluN1/2A/2C = conditions: ref Bhattacharya et al., 2018; cited from earlier work
GluN1/2D [1] = biological target: T1, GluN1/2D (Rattus norvegicus, UniProt P35439+Q62645); type: cell-based; conditions: for Increase in glutamate potency / Increase in glycine potency: 10 μM modulator; for Increase in glutamate potency: 50 μM glycine; for Increase in glycine potency: 100 μM glutamate; for Increase in potencies of co-agonists glutamate and glycine: summary statement
[2] = system: NMDA receptor-mediated responses of STN neurons; conditions: ref Swanger et al., 2015; cited from earlier work
hippocampal interneurons = conditions: ref Perszyk et al., 2016; cited from earlier work
[3] = system: hippocampal CA1 pyramidal neurons; conditions: ref Perszyk et al., 2016; cited from earlier work
[4] = system: native NMDA receptors expressed by STN neurons; type: cell-based, mouse; conditions: APV 400 μM superfusion
[5] = system: native NMDA receptors expressed by hippocampal CA1 pyramidal neurons; type: cell-based, mouse
Procedure, shortened: (§1)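 Transverse 300 μm ventral hippocampal slices were cut from P12–18 C57BL/6J mice. Recording was at 32°C in aCSF with 0.2 mM Mg2+, 20 μM DNQX and 10 μM gabazine, using a Cs-based internal. Visually identified CA1 stratum radiatum/lacunosum moleculare interneurons or CA1 pyramidal neurons were held at +40 mV, with Schaffer collateral stimulation every 30–60 s. Sequence was baseline 5–10 min, 10 μM test compound 10–15 min, then 400 μM DL-APV.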

[6] = system: native NMDA receptors expressed by hippocampal interneurons; type: cell-based, mouse
Procedure, shortened: as §1

[7] = system: native NMDA receptors expressed by STN neurons; type: cell-based, mouse
Procedure, shortened: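 Sagittal 300 μm slices containing STN were cut from P12–18 C57BL/6J mice of either sex. Recording was at 32°C in aCSF with 0.2 mM Mg2+, 20 μM DNQX and 10 μM gabazine, using a Cs-based internal with QX-314, at −40 mV. Internal capsule stimulation was given every 30–60 s during 5–10 min baseline, then 10–15 min vehicle (0.01% DMSO) or 10 μM test compound, then 400 μM DL-APV. Charge transfer was taken as EPSC area.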

GluN1/2C [8] = biological target: T2, GluN1/2C (Rattus norvegicus, UniProt P35439+Q00961); assay: Fast-application whole-cell patch-clamp electrophysiology, HEK293 cells; type: cell-based; conditions: 10 μM PTC-174 continuous; 3–5 ms 1 mM glutamate; 10 μM glycine
T2 sequence (Q00961 20-1237, other chains not shown): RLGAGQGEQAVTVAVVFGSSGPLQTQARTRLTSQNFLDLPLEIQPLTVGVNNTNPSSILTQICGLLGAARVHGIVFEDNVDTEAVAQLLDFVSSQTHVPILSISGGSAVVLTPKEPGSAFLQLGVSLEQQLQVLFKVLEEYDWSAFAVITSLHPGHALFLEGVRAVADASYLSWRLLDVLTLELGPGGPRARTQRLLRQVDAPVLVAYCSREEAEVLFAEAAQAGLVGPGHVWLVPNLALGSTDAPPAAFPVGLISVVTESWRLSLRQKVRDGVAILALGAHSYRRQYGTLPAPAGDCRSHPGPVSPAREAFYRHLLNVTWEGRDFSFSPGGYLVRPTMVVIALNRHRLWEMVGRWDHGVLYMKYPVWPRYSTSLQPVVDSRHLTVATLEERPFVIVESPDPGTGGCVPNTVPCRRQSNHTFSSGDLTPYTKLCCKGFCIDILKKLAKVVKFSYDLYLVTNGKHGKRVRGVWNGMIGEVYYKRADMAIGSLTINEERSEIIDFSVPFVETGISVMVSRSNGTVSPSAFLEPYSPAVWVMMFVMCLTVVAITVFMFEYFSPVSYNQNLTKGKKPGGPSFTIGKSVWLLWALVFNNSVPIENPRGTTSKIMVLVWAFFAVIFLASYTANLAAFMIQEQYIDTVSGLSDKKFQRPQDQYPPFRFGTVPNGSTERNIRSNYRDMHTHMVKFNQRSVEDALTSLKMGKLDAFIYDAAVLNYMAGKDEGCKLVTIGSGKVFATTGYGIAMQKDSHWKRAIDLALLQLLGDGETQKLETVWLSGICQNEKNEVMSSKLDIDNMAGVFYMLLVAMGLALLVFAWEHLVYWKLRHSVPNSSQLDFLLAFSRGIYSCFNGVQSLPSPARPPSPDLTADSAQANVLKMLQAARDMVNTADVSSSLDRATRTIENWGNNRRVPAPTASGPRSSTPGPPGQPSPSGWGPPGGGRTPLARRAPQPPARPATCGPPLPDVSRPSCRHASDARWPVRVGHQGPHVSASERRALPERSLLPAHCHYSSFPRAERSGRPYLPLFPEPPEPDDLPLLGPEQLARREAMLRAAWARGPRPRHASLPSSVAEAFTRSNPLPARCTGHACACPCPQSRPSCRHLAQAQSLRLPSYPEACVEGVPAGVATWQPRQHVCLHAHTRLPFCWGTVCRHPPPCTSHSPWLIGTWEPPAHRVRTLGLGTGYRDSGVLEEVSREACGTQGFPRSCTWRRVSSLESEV
Procedure, shortened: (§2)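 HEK293 cells on poly-D-lysine coverslips in DMEM with 10% dialyzed FBS were calcium-phosphate transfected with GFP, GluN1 and GluN2 cDNAs (1:1:1), with 200 μM D,L-APV and 200 μM 7-chlorokynurenic acid in the medium. About 24 h later, whole-cell recordings were made at 20°C and −60 mV on lifted cells using piezo-driven theta-glass exchange. Cells were accepted at <1000 pA and <10 MΩ series resistance.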

[9] = system: kainate (GluK1–2) receptors; type: cell-based; conditions: 10 μM PTC-174; activated by 100 μM glutamate; concanavalin A pre-incubation
Procedure, shortened: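 Oocytes expressing GluK1 or GluK2 were incubated 10 min in 1 mg/ml concanavalin A in recording solution. They were then clamped at −40 mV at 21–23°C in Ba2+-containing solution, pH 7.4. […] Responses were normalized to control without test compound, from 5–8 oocytes.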

GluN1/2C [10] = biological target: T2, GluN1/2C; type: cell-based
AMPA (GluA1–4) receptors = assay: Two-electrode voltage-clamp electrophysiology, selectivity over AMPA receptors; type: cell-based; conditions: 10 μM PTC-174; activated by 30 μM kainate
Procedure, shortened: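 GluA1–4 AMPA receptors were expressed from cRNA in Xenopus oocytes. Two-electrode voltage clamp was at −40 mV and 21–23°C in Ba2+-containing solution, pH 7.4. Currents were evoked by 30 μM kainate with and without 10 μM test compound (DMSO <0.1%). Responses were normalized to control without test compound, from 5–8 oocytes.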

[11] = biological target: GluN1/2BC1/2DC2 (triheteromeric GluN1/2B/2D) (Rattus norvegicus, UniProt P35439+Q00960+Q62645); type: cell-based; conditions: Hill slope of PTC-174 concentration-response
GluN1/2CC1/2CC2-NK = GluN1/2CC1/2CC2-NK (Rattus norvegicus, UniProt P35439+Q00961, N612K); type: cell-based; conditions: for EC50: EC50, 100 μM glutamate + 50 μM glycine; for nH: Hill slope
Sequence of GluN1/2CC1/2CC2-NK (Q00961 20-836 N612K, other chains not shown): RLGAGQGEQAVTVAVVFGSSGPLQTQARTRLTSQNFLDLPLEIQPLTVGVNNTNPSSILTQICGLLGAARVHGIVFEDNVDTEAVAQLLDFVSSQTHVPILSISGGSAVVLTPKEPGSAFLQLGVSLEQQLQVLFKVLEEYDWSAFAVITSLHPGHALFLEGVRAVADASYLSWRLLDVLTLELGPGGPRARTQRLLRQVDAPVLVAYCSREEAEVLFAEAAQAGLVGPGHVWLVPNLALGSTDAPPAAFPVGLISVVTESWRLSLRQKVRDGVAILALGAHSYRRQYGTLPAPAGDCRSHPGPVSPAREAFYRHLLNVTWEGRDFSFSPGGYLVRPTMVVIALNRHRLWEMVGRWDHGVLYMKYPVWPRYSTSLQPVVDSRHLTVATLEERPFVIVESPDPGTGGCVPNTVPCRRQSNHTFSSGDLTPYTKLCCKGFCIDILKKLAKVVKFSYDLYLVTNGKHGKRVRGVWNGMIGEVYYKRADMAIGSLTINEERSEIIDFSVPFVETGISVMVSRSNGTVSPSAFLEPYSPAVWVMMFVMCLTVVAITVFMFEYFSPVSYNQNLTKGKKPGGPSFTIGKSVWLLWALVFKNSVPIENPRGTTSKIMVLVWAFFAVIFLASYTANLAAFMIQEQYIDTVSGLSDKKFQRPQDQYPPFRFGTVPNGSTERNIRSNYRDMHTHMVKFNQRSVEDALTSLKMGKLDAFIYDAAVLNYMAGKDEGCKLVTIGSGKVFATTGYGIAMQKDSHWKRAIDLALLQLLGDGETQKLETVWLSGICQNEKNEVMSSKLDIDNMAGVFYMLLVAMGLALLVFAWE

GluN1/2B = GluN1/2B (Rattus norvegicus, UniProt P35439+Q00960); type: cell-based
Procedure, shortened: (§3)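 Rat GluN1 with GluN2A or GluN2B was expressed from cRNA in Xenopus oocytes. Oocytes were used 2–4 days later and preinjected with 50 mM BAPTA 10–30 min before recording. Two-electrode voltage clamp was at −40 mV and 21–23°C in Ba2+-containing solution, pH 7.4. […] Responses as % of agonist alone were Hill-fitted for EC50, nH and maximal modulation. At least 4 oocytes from ≥2 frogs were used.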

[12] = biological target: GluN1/2AC1/2BC2 (triheteromeric GluN1/2A/2B) (Rattus norvegicus, UniProt P35439+Q00959+Q00960); type: cell-based
Sequence of GluN1/2AC1/2BC2 (triheteromeric GluN1/2A/2B) (Q00959 23-1464, other chains not shown): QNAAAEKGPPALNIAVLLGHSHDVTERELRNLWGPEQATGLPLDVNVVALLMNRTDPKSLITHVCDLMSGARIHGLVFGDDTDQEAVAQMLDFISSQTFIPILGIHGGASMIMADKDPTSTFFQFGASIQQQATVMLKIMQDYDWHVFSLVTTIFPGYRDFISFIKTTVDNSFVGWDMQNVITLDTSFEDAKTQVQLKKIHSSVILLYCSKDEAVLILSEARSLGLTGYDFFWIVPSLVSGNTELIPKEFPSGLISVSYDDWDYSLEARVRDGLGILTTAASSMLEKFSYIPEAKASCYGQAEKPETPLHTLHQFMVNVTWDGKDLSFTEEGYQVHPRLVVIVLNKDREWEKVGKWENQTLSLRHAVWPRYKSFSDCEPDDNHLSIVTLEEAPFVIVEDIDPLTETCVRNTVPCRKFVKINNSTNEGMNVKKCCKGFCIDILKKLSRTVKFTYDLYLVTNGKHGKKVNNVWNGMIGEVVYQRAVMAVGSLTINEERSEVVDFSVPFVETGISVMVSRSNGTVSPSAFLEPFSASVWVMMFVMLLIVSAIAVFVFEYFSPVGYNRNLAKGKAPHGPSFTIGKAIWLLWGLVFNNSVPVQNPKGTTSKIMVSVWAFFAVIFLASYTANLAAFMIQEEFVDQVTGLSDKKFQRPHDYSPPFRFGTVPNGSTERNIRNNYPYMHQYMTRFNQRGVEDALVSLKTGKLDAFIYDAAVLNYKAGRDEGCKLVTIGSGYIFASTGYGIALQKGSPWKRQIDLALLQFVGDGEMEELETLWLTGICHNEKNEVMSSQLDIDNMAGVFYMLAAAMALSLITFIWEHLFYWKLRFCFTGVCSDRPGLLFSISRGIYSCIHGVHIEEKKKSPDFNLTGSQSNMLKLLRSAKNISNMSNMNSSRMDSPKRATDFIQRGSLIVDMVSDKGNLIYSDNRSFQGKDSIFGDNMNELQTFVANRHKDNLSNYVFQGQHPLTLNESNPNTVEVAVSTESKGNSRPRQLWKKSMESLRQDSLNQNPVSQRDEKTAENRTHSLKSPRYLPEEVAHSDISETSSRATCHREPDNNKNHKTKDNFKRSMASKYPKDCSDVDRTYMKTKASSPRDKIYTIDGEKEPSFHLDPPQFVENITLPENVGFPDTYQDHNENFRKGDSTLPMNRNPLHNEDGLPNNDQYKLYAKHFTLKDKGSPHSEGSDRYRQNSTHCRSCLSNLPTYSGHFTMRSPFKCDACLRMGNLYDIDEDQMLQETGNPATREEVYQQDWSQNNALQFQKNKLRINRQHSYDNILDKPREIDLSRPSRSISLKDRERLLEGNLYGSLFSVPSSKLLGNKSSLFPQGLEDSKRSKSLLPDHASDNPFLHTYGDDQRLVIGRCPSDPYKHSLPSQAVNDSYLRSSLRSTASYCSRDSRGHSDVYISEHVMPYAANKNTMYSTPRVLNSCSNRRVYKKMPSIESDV

GluN1/2A [13] = biological target: GluN1/2A (Rattus norvegicus, UniProt P35439+Q00959); type: cell-based
Sequence of GluN1/2A (Rattus norvegicus, UniProt P35439+Q00959) (Q00959 23-1464, other chains not shown): as above
Procedure, shortened: as §3

GluN1/2D [14] = biological target: T1, GluN1/2D; assay: Fast-application whole-cell patch-clamp electrophysiology, HEK293 cells; type: cell-based; conditions: 10 μM glycine
Procedure, shortened: as §2

[15] = CNS exposure after systemic administration; type: in vivo; conditions: no data shown
[16] = biological target: GluN1/2AC1/2CC2-NK (triheteromeric GluN1/2A/2C) (Rattus norvegicus, UniProt P35439+Q00959+Q00961, N612K); type: cell-based; conditions: Hill slope; in the presence of 1 mM Mg2+
GluN1/2A [17] = conditions: read-out: glycine EC50; in the absence of PTC-174; ref Yi et al. 2016; cited from earlier work
[18] = 10 μM PTC-174, 10 μM glutamate + 1 μM glycine
[19] = 100 μM glutamate + 50 μM glycine
[20] = Hill slope of PTC-174 concentration-response
[21] = relative to the response activated by glutamate + glycine + PTC-174
[22] = control (no modulator), continuous 50 μM glycine

In the case of `COc1ccc(OCC2c3cc(OC)c(OC)cc3CCN2C(=O)c2cccc(Cl)c2)cc1` (single isomer, unassigned; (+)) [(+)-CIQ, (3-Chlorophenyl){6,7-dimethoxy-1-[(4-methoxyphenoxy)methyl]-3,4-dihydro-2(1H)-isoquinolinyl}methanone], the “Efficacy relative to GluN1/2C” value (recombinant GluN1/2A/2C) is given as “nearly as efficacious at recombinant GluN1/2A/2C as at GluN1/2C”, the “Increase in glutamate potency” value (GluN1/2D [1]) is given as “no effect on glutamate potency” and the “Increase in glycine potency” value (GluN1/2D [1]) is given as “no significant effect on glycine potency”. The “Increase in potencies of co-agonists glutamate and glycine” value (from here on “Increase in potencies”) (GluN1/2D [1]) was “no effect on agonist potencies”, the “Effect on NMDA receptor-mediated responses of STN neurons” value [2] was “potentiate” and the “Effect on EPSC decay time” value (hippocampal interneurons) was “did not affect the EPSC decay time”. The “Effect on NMDA receptor-mediated EPSCs” value [3] was “no effect on NMDA receptor-mediated EPSCs”.
With `NC(CCCP(=O)(O)O)C(=O)O` (stereo not drawn) [APV, 2-Amino-5-phosphonovalerate, reference compound] the “Effect on NMDA-evoked current” value [4] was “eliminated; also recorded: completely blocked the response to NMDA”, the “Effect on NMDA receptor-mediated EPSCs” value ([5]; APV 400 μM superfusion) was “completely blocked the NMDA receptor-mediated EPSCs” and the “Effect on NMDA receptor-mediated EPSCs” value ([6]; APV 400 μM superfusion) was “completely blocked the NMDA receptor-mediated EPSCs”. The “Effect on NMDA receptor-mediated EPSCs” value ([7]; APV 400 μM superfusion) was “completely blocked the NMDA receptor-mediated EPSCs”.
With `CC(C)(C)c1ccc(-c2nc3n(c(=O)c2C#N)CCCS3)cn1` [PTC-174, 8-(6-(tert-butyl)pyridin-3-yl)-6-oxo-3,4-dihydro-2H,6H-pyrimido[2,1-b][1,3]thiazine-7-carbonitrile] the “Enhancement of peak responses” value (GluN1/2C [8]) was 3.7 fold, the τfast ([5]; 10 μM PTC-174, +40 mV, baseline 56.0 ± 3.3) was 64.3 ± 9.3 ms and the “τw (weighted EPSC decay time constant)” value ([5]; 10 μM PTC-174, +40 mV, baseline 150.1 ± 10.0) was 187.3 ± 20.0 ms. For the same compound, the τslow ([5]; 10 μM PTC-174, +40 mV, baseline 382.5 ± 38.8) was 416.1 ± 36.9 ms, the “Effect on current responses” value [9] was “did not affect current responses” and the “Potentiation of responses at low glycine” value (GluN1/2C [10]; [18]) was ~ 10 fold. For the same compound, the “Increase in glycine potency” value (GluN1/2C [10]; 10 μM modulator, 100 μM glutamate) was 4.7 fold, the “Maximal modulation (% control)” value (GluN1/2C [10]; [19]) was 1095 ± 29 % control and the nH (GluN1/2C [10]; [20]) was 1.2. For the same compound, the “Maximal potentiation of current responses” value (“Maximal potentiation” below) (GluN1/2C [10]; maximal glutamate plus glycine) was over 10 fold, the “Current response to glutamate only + PTC-174” value (GluN1/2C [10]; [21]) was 1.5% ± 0.1 and the “Current response to glycine only + PTC-174” value (GluN1/2C [10]; [21]) was 4.0% ± 0.9. The “Increase in potencies” value (GluN1/2C [10]; summary statement) was 2- to 5 fold, the “Effect on current responses” value (AMPA (GluA1–4) receptors) was “did not affect current responses” and the “Potentiation of responses at low glycine” value (GluN1/2D [1]; [18]) was ~ 10 fold. For the same compound, the “Increase in glutamate potency” value (GluN1/2D [1]) was 2.5 fold, the “Increase in glycine potency” value (GluN1/2D [1]) was 4.8 fold and the “Maximal modulation (% control)” value (GluN1/2D [1]; [19]) was 1265 ± 67 % control. For the same compound, the nH (GluN1/2D [1]; [20]) was 1.2, the “Maximal potentiation” value (GluN1/2D [1]; maximal glutamate plus glycine) was > 10 fold and 13 fold and the “Increase in potencies” value (GluN1/2D [1]) was 2- to 5 fold. For the same compound, the nH [11] was 1.0, the τfast ([6]; 10 μM PTC-174, +40 mV, baseline 113.7 ± 27.2) was 147.3 ± 46.5 ms and the Peak amplitude ([6]; 10 μM PTC-174, +40 mV, baseline 132.6 ± 20.1) was 157 ± 23 pA and 156.6 ± 23.3 pA. The “τw (weighted EPSC decay time constant)” value ([6]; 10 μM PTC-174, +40 mV, baseline 191.6 ± 6.6) was 292.0 ± 41.8 ms, the τslow ([6]; 10 μM PTC-174, +40 mV, baseline 321.4 ± 36.0) was 522.4 ± 154.9 ms and the EC50 (GluN1/2CC1/2CC2-NK; in the presence of 1 mM Mg2+) was 4.5 ± 0.2 µM. The EC50 (GluN1/2CC1/2CC2-NK; without Mg2+) was 5 ± 0.5 µM, the nH (GluN1/2CC1/2CC2-NK; in the presence of 1 mM Mg2+) was 1.2 and the nH (GluN1/2CC1/2CC2-NK; without Mg2+) was 1.4. The “Potentiation of responses at low glycine” value (GluN1/2B; [18]) was 1.8 fold, the “Maximal modulation (% control)” value (GluN1/2B; [19]) was 180 ± 4 % control and the nH (GluN1/2B; [20]) was 1.3. For the same compound, the “Maximal potentiation” value (GluN1/2B; maximal glutamate plus glycine) was 1.8 fold, the EC50 [12] was 19.7 ± 1.5 µM and the nH [12, 20] was −1.0. For the same compound, the “Effect on current responses (in words)” value ([12]; maximal glutamate plus glycine) was “partial inhibition; also recorded: partial antagonist”, the Charge transfer ([7]; 10 μM PTC-174, −40 mV, baseline 12.9 ± 1.4) was 15.9 ± 2.4 pA·S and the τfast ([7]; 10 μM PTC-174, −40 mV, baseline 49.6 ± 5.5) was 69.3 ± 10.1 ms. The “τw (weighted EPSC decay time constant)” value ([7]; 10 μM PTC-174, −40 mV, baseline 111.0 ± 7.1) was 166.7 ± 21.3 ms and 166.7 ± 2.1 ms, the τslow ([7]; 10 μM PTC-174, −40 mV, baseline 226.2 ± 21.8) was 397.7 ± 131.5 ms and the “Potentiation of responses at low glycine” value (GluN1/2A [13]; [18]) was 1.6 fold. The “Maximal modulation (% control)” value (GluN1/2A [13]; 100 μM glutamate + 50 μM glycine, control = response without PTC-174, inhibition) was 39 ± 4 % control, the nH (GluN1/2A [13]; [20]) was −1.1 and the “Effect on current responses (in words)” value (GluN1/2A [13]; maximal glutamate plus glycine) was “concentration-dependent partial inhibition; also recorded: partial antagonist”. The “Enhancement of peak responses” value (GluN1/2D [14]; 10 μM PTC-174 continuous, 3–5 ms 1 mM glutamate) was 5.3 fold, the “Potentiation of response to 2 second glutamate application” value (GluN1/2D [14]; 10 μM PTC-174 present before and during 1 mM glutamate exposure) was 6.3 fold and the CNS exposure [15] was “readily achieves CNS exposure after systemic administration”. The nH [16] was 1.2.
For `N[C@@H](CCC(=O)O)C(=O)O` [glutamate, reference compound], the “nH (glutamate)” value (GluN1/2C [10]; [22]) was 1.3 and the “nH (glutamate)” value (GluN1/2D [1]; [22]) was 1.7 and 1.5.
In the case of `NCC(=O)O` [glycine], the EC50 (GluN1/2A [17]) is given as 1100 nM.
